Converted amounts (≈) assume the structure as drawn. The source made the active and inactive calls. No cut-off for these calls is given here.
How the values were obtained:
[1] = tested on: Mycobacterium tuberculosis; test: Antitubercular activity against drug-sensitive Mycobacterium tuberculosis H37Rv ATCC 27294 measured after 7 days by microplate alamar blue assay; format: functional; conditions: for MIC90: H37Rv ATCC 27294, 168 h
Summary of the method: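 Microplate Alamar Blue Assay against strain H37Rv ATCC27294. MIC is the lowest concentration giving more than 90% reduction in fluorescence relative to the mean of replicate bacterium-only controls.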

[2] = Half life in mouse at 50 mg/kg, po administered as single dose; format: ADME, organism-based; conditions: in vivo
Summary of the method: (§1)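 Mice (n = 3) received one oral 50 mg/kg dose; plasma levels were followed to derive T1/2 (h), Tmax (h), Cmax (ng/mL) and AUC0-∞ (h·ng/mL).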

[3] = Tmax in mouse at 50 mg/kg, po administered as single dose; format: ADME, organism-based; conditions: in vivo; summary of the method: as §1
[4] = Cmax in mouse at 50 mg/kg, po administered as single dose; format: ADME, organism-based; design: dose 50 mg/kg, route oral; conditions: in vivo; summary of the method: as §1
Mus musculus = test: Acute toxicity in mouse assessed as survival at 500 mg/kg, po administered as single dose measured for 7 days; format: organism-based; conditions: in vivo, 168 h
[5] = AUC (0 to infinity) in mouse at 50 mg/kg, po administered as single dose; format: ADME, organism-based; design: dose 50 mg/kg, route oral, time infinity; conditions: in vivo; summary of the method: as §1

Row | SMILES | MIC90 [1] | further results
1 | O=C(NCc1ccc(N2CCN(c3ccncc3)CC2)cc1)c1cc([N+](=O)[O-])cc([N+](=O)[O-])c1 | 2 µg/mL (≈ 4.32 µM) | –
2 | O=C(NCCN1CCN(c2ccccc2)CC1)c1cc([N+](=O)[O-])cc(C(F)(F)F)c1 | – | Activity [1]: Active
3 | COc1ccc(OCCNC(=O)c2cc([N+](=O)[O-])cc(C(F)(F)F)c2)cc1 | 1 µg/mL (≈ 2.6 µM) | –
4 | O=C(NCc1ccc(N2CCOCC2)cc1)c1cc([N+](=O)[O-])cc(C(F)(F)F)c1 | > 8 µg/mL | –
5 | O=c1nc(N2CCN(CC3CCCCC3)CC2)sc2c([N+](=O)[O-])cc(C(F)(F)F)cc12 [MACOZINONE] | 0.0625 µg/mL (≈ 0.137 µM) | –
6 | CO[C@H]1/C=C/O[C@@]2(C)Oc3c(C)c(O)c4c(O)c(c(/C=N/N5CCN(C)CC5)c(O)c4c3C2=O)NC(=O)/C(C)=C\C=C\[C@H](C)[C@H](O)[C@@H](C)[C@@H](O)[C@@H](C)[C@H](OC(C)=O)[C@@H]1C [RIFAMPIN] | 0.0781 µg/mL (≈ 0.0949 µM) | –
7 | O=C(NCc1ccc(N2CCCCC2)cc1)c1cc([N+](=O)[O-])cc([N+](=O)[O-])c1 | 2 µg/mL (≈ 5.2 µM) | –
8 | O=C(NCc1ccc(N2CCN(c3ccncc3)CC2)cc1)c1cc([N+](=O)[O-])cc(C(F)(F)F)c1 | 8 µg/mL (≈ 16.5 µM) | –
9 | O=C(NCCNc1ccc(Br)cc1)c1cc([N+](=O)[O-])cc(C(F)(F)F)c1 | – | Activity [1]: Active
10 | O=C(NCc1ccc(N2CCC(C(F)(F)F)CC2)cc1)c1cc([N+](=O)[O-])cc([N+](=O)[O-])c1 | 0.0625 µg/mL (≈ 0.138 µM) | half-life [2]: 3.63 h; Tmax [3]: 0.92 h; Cmax [4]: 1720 ng/mL; Activity (Mus musculus): Non-Toxic; AUC(0-inf) [5]: 5600 ng·h/mL
11 | O=C(NCc1ccc(N2CCC(C(F)(F)F)CC2)cc1)c1cc([N+](=O)[O-])cc(C(F)(F)F)c1 | 0.0625 µg/mL (≈ 0.131 µM) | –
12 | O=C(NCCNc1ccc([N+](=O)[O-])cc1)c1cc([N+](=O)[O-])cc(C(F)(F)F)c1 | – | Activity [1]: Active
13 | CN1CCN(c2ccc(CNC(=O)c3cc([N+](=O)[O-])cc(C(F)(F)F)c3)cc2)CC1 | > 8 µg/mL | –
14 | O=C(NCc1ccc(N2CCC(Oc3ccc(OC(F)(F)F)cc3)CC2)cc1)c1cc([N+](=O)[O-])cc(C(F)(F)F)c1 | 2 µg/mL (≈ 3.43 µM) | –
15 | O=C(NCc1ccc(N2CCC(c3ccc(OC(F)(F)F)cc3)CC2)cc1)c1cc([N+](=O)[O-])cc(C(F)(F)F)c1 | 0.5 µg/mL (≈ 0.881 µM) | –
16 | O=C(NCCN1CCN(CC2CCCCC2)CC1)c1cc([N+](=O)[O-])cc(C(F)(F)F)c1 | 0.0781 to 4 µg/mL (≈ 0.177 to 9.04 µM) | –

Row | SMILES | MIC90 [1] | further results
17 | O=C(NCc1ccc(N2CCSCC2)cc1)c1cc([N+](=O)[O-])cc([N+](=O)[O-])c1 | 0.0625 µg/mL (≈ 0.155 µM) | half-life [2]: 3.3 h; Tmax [3]: 2.75 h; Cmax [4]: 19 ng/mL; Activity (Mus musculus): Non-Toxic; AUC(0-inf) [5]: 41.1 ng·h/mL
18 | O=C(NCc1ccc(N2CCC(c3ccc(OC(F)(F)F)cc3)CC2)cc1)c1cc([N+](=O)[O-])cc([N+](=O)[O-])c1 | 0.0625 µg/mL (≈ 0.115 µM) | half-life [2]: 5.52 h; Tmax [3]: 0.83 h; Cmax [4]: 366 ng/mL; Activity (Mus musculus): Non-Toxic; AUC(0-inf) [5]: 3260 ng·h/mL
19 | O=C(NCc1ccc(N2CCN(c3ccccn3)CC2)cc1)c1cc([N+](=O)[O-])cc(C(F)(F)F)c1 | 1 µg/mL (≈ 2.06 µM) | –
20 | O=C(NCc1ccc(N2CCC(Oc3ccc(OC(F)(F)F)cc3)CC2)cc1)c1cc([N+](=O)[O-])cc([N+](=O)[O-])c1 | 0.5 µg/mL (≈ 0.892 µM) | –
21 | O=C(NCc1ccc(N2CCOCC2)cc1)c1cc([N+](=O)[O-])cc([N+](=O)[O-])c1 | > 8 µg/mL | –
22 | CC(C)N1CCN(c2ccc(CNC(=O)c3cc([N+](=O)[O-])cc(C(F)(F)F)c3)cc2)CC1 | 8 µg/mL (≈ 17.8 µM) | –
23 | O=C(NCc1ccc(N2CCN(c3ccc(F)cc3)CC2)cc1)c1cc([N+](=O)[O-])cc(C(F)(F)F)c1 | 0.5 µg/mL (≈ 0.995 µM) | –
24 | CN1CCN(c2ccc(CNC(=O)c3cc([N+](=O)[O-])cc([N+](=O)[O-])c3)cc2)CC1 | 4 µg/mL (≈ 10 µM) | –
25 | O=C(NCc1ccc(N2CC3CCCCC3C2)cc1)c1cc([N+](=O)[O-])cc(C(F)(F)F)c1 (stereo not drawn) | 0.5 µg/mL (≈ 1.12 µM) | –
26 | CC(C)N1CCN(c2ccc(CNC(=O)c3cc([N+](=O)[O-])cc([N+](=O)[O-])c3)cc2)CC1 | 4 µg/mL (≈ 9.36 µM) | –
27 | NNC(=O)c1ccncc1 [ISONIAZID] | 0.0781 µg/mL (≈ 0.569 µM) | –
28 | O=C(NCc1ccc(N2CCN(c3ccccn3)CC2)cc1)c1cc([N+](=O)[O-])cc([N+](=O)[O-])c1 | 1 µg/mL (≈ 2.16 µM) | –
29 | O=C(NCc1ccc(N2CCSCC2)cc1)c1cc([N+](=O)[O-])cc(C(F)(F)F)c1 | 0.125 µg/mL (≈ 0.294 µM) | –
30 | O=C(NCc1ccc(N2CCCCC2)cc1)c1cc([N+](=O)[O-])cc(C(F)(F)F)c1 | 0.25 µg/mL (≈ 0.614 µM) | –
31 | O=C(NCc1ccc(N2CC3CCCCC3C2)cc1)c1cc([N+](=O)[O-])cc([N+](=O)[O-])c1 (stereo not drawn) | 0.0625 µg/mL (≈ 0.147 µM) | Activity (Mus musculus): Non-Toxic
32 | O=C(NCc1ccc(N2CCN(c3ccc(F)cc3)CC2)cc1)c1cc([N+](=O)[O-])cc([N+](=O)[O-])c1 | 0.0625 µg/mL (≈ 0.13 µM) | half-life [2]: 13.6 h; Tmax [3]: 1.08 h; Cmax [4]: 15 ng/mL; Activity (Mus musculus): Non-Toxic; AUC(0-inf) [5]: 219 ng·h/mL
